This data set can be described thus: Toxicity liver stage against HepG2, at 10uM. The note with it: human, HepG2-A16-CD81EGFP cells; read-out: INHIBITION
Also on record: test concentration 10 uM, cell line HepG2-A16-CD81EGFP. The data set is classed as cell-based. The gist of the method:
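Uninfected HepG2-A16-CD81EGFP cells, 3 × 10^3 per well, 1536-well, plated on prespotted compound at 10 μM final, parasite-free screening media added to match infected plates; puromycin 10 μM positive, DMSO 0.5% negative; run in parallel with 48 h PbLuc assay at 37 °C, 5% CO2; viability by CellTiter-Glo luminescence, normalized to controls.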
With `CCNC(=O)N1C[C@@H]2OCC(=O)N(CC3CC3)[C@@H]2C1`, the cytotoxicity at 10 µM came out at 0.434%.

Consider `COc1ccc(CN[C@@H]2CO[C@H](CNC(=O)NC(C)C)[C@H]2O)cc1`, for which the cytotoxicity at 10 µM is -4.7%.

`O=C1CCNc2ccc(F)cc2CN1Cc1ccccc1`: the cytotoxicity at 10 µM was -3.03%.

On to `O=C(CNC(=O)N1CCc2c([nH]c3ccc(Cl)cc23)C1)NC1CCCC1`, for which the cytotoxicity at 10 µM was -2.91%.

As to `O=C(COc1coc(CN2CCCC2)cc1=O)Nc1ccc(Cl)c(Cl)c1`, the cytotoxicity at 10 µM came out at 0.0723%.

Regarding `Cc1cc(-c2nn3c(C4CC4)nnc3s2)on1`, the cytotoxicity at 10 µM is -2.37%.

Consider `O=C(NC1CC(=O)N(C2CC2)C1)c1cccs1` (centres undefined), for which the cytotoxicity at 10 µM stood at 17.5%.

Take `Cc1nn(C)c(C)c1S(=O)(=O)NCC1CCN(c2ccccn2)CC1`: the cytotoxicity at 10 µM came out at 6.5%.

Regarding `Cn1cc(C(=O)Nc2ccc3c(c2)CN(C(=O)C2CC2)CC3)nn1`, the cytotoxicity at 10 µM was 4.59%.

As to `COc1nn(C)cc1C(=O)NCC(OC)c1ccccc1C` (centres undefined), the cytotoxicity at 10 µM was -8.32%.

Turning to `c1cnc(N2CCCn3c(nnc3Cn3cccn3)C2)nc1`, the cytotoxicity at 10 µM is -1.58%.

For `CC(C)NC(=O)N1CCC(c2nnc3ccc(C(=O)N(C)C)cn23)C1` (centres undefined), the cytotoxicity at 10 µM was 8.79%.

Take `Cc1cs/c(=N\C(=O)Cn2nc(N3CCC(C)CC3)ccc2=O)[nH]1`: the cytotoxicity at 10 µM is 1.34%.

On to `O=S(=O)(Nc1cnn(C2CCOCC2)c1)c1ccc(F)c(F)c1`, for which the cytotoxicity at 10 µM is 6.04%.

In the case of `O=C(NCCC1=CCCCC1)C1CCCN(c2ccc3nncn3n2)C1` (centres undefined), the cytotoxicity at 10 µM turned out to be 4.01%.

Regarding `CCN(c1ccc(C(=O)NCCCN2CCCC2)cc1)S(=O)(=O)CC`, the cytotoxicity at 10 µM is -3.29%.

Take `O=C(COCC(=O)N(c1ccccc1)c1ccccc1)N1CCCC1`: the cytotoxicity at 10 µM was 10.9%.

For `COc1ccc2nnc(C(=O)NCC3CCCC3)nc2c1`, the cytotoxicity at 10 µM is -3.35%.

Regarding `CC(=O)N1CCOC(CCc2cc(-c3c(C)noc3C)ncn2)C1` (centres undefined), the cytotoxicity at 10 µM was -1.98%.

For `Cc1noc(C)c1-c1cc(CCC2CN(C(=O)CN)CCO2)ncn1` (centres undefined), the cytotoxicity at 10 µM was found to be 2.89%.

With `CCC(=O)N1CCCC1c1n[nH]cc1-c1ccccc1F` (centres undefined), the cytotoxicity at 10 µM was -3.02%.

On to `COCC(=O)N1CCC([C@@H]2C[C@H](C(F)(F)F)n3nc(C)cc3N2)CC1`, for which the cytotoxicity at 10 µM is -33.6%.

For `CC(=O)N1CCC(C(=O)N2CCCC(Cc3ccccn3)C2)CC1` (centres undefined), the cytotoxicity at 10 µM amounted to 6.97%.

On to `CC(=O)N1CCC(c2cc(Nc3ncccn3)nc(C)n2)C1` (centres undefined), for which the cytotoxicity at 10 µM is -27.7%.

For `CC(=O)N1CCN(C(C)C)CC(COc2ccccc2)C1` (centres undefined), the cytotoxicity at 10 µM is -28.8%.

Regarding `CCNC(=O)c1cccc(CNC(=O)c2cnc(C(C)(C)C)s2)c1`, the cytotoxicity at 10 µM is -0.969%.

As for `c1cnn(CC2CN(c3ncnc4c3CCC4)CCO2)c1` (centres undefined), the cytotoxicity at 10 µM was determined as 31.2%.

In the case of `O=C(COC1CCCC1)N1CCC(C(O)c2ccc(F)cc2)CC1` (centres undefined), the cytotoxicity at 10 µM worked out at 6.62%.

Take `COc1ccc(C2CCCN2c2cnc3ccccc3n2)c(OC)c1` (centres undefined): the cytotoxicity at 10 µM is 7.54%.

For `COc1ccc(Cl)cc1NCC(=O)N(Cc1cccnc1)C1CC1`, the cytotoxicity at 10 µM turned out to be 11.8%.

Take `CC(=O)N1CCC(NC(=O)CN2CCCc3c(C)ccc(F)c32)CC1`: the cytotoxicity at 10 µM was -5.82%.

In the case of `CN1CCN(CCOc2ccc(NC(=O)c3ccoc3)cc2)CC1`, the cytotoxicity at 10 µM was -2.09%.

For the compound `O=C(c1sccc1Br)N1CCOCC1`, the cytotoxicity at 10 µM was -2.34%.

In the case of `CC(=O)NCCCNC(=O)N(C)C(C)Cc1ccc(Cl)cc1` (centres undefined), the cytotoxicity at 10 µM stood at 0.866%.

For the compound `COc1cccc(CN(C)Cc2c(C)noc2C)c1OC`, the cytotoxicity at 10 µM came to 8.82%.

As for `c1csc(-c2nc(CN3CCN(c4cnccn4)CC3)co2)c1`, the cytotoxicity at 10 µM is -5.67%.

In the case of `CCc1nsc(N2CCOC3(CCCC3)C2)n1`, the cytotoxicity at 10 µM turned out to be 6.05%.

With `COc1cc2c(cc1OC)CN(C(=O)Cn1nc(C)cc1C)CC2`, the cytotoxicity at 10 µM was determined as 1.29%.

For `O=C1CC[C@H](C(=O)N(Cc2cccc(Br)c2)C2CC2)N1`, the cytotoxicity at 10 µM was found to be 7.24%.

As for `CC(C)(C)c1n[nH]c(C2CN(Cc3ncc[nH]3)CCO2)n1` (centres undefined), the cytotoxicity at 10 µM was 3.01%.

Turning to `CC(=O)N(C)C1CCN(C(=O)NCCc2cc(F)ccc2F)CC1`, the cytotoxicity at 10 µM is -7.76%.

As for `Cc1c(NCCCOc2cccc(C#N)c2)cccc1C(N)=O`, the cytotoxicity at 10 µM was -0.572%.

Consider `Cc1nc(CN2CCC(c3nc4cc(Cl)ccc4o3)CC2)oc1C`, for which the cytotoxicity at 10 µM was -8.56%.

Regarding `COC(=O)CNC(=O)C1CCN(S(C)(=O)=O)CC1`, the cytotoxicity at 10 µM came out at 2.91%.

Take `O=C(NCc1ccccc1F)N1CCCCC1C1OCCO1` (centres undefined): the cytotoxicity at 10 µM was found to be 2.01%.

For `O=C(CCNC(=O)c1cccc(OC(F)F)c1)Nc1cccnc1`, the cytotoxicity at 10 µM was determined as 0.258%.

For `Cc1nc(C)n(CC2CN(CCc3cccs3)CCO2)n1` (centres undefined), the cytotoxicity at 10 µM stood at 7.12%.

For the compound `CSC1(CNc2ccc(Br)cn2)CCOCC1`, the cytotoxicity at 10 µM was -9.99%.

In the case of `Cc1nc(C2(NCc3cccc(F)c3F)CCCCC2)no1`, the cytotoxicity at 10 µM was found to be 0.749%.

As to `CCC(C)Oc1cc(C(=O)Nc2nccs2)ccn1` (centres undefined), the cytotoxicity at 10 µM was -6.19%.

Regarding `O=C(CCc1ccc(Br)cc1)NCCc1nnc[nH]1`, the cytotoxicity at 10 µM amounted to 2.7%.

Regarding `O=S(=O)(N1CCCCC1)N1CCOC2(CCCC2)C1`, the cytotoxicity at 10 µM was -3.73%.

As to `CC(CO)NC(=O)c1ccc(NCc2ccc(F)c(F)c2)cc1` (centres undefined), the cytotoxicity at 10 µM is -5.89%.

Consider `CC(C)NC(=O)C(C)S(=O)(=O)c1cc2c(cc1Cl)OCCO2` (centres undefined), for which the cytotoxicity at 10 µM was -3.25%.

`COCCN1CC=C(c2cccc(OC)c2)CC1`: the cytotoxicity at 10 µM worked out at 6.45%.

On to `CC(CCc1ccccc1)N1CCC(C(=O)Nc2ccccn2)CC1` (centres undefined), for which the cytotoxicity at 10 µM stood at 13.5%.

Take `Cc1ccc(NC(=O)NCCc2cnn(C)c2)c(N(C)C)n1`: the cytotoxicity at 10 µM is 13.4%.

Consider `N#Cc1ccc(S(=O)(=O)Nc2ccccc2C#N)cn1`, for which the cytotoxicity at 10 µM was -2.93%.

On to `CC(C)OCCC(=O)N(C)c1ccc(F)c(Cl)c1`, for which the cytotoxicity at 10 µM is -4.62%.

In the case of `Cc1ccccc1CNC(=O)CNc1ccc(OC2CCOC2)cc1` (centres undefined), the cytotoxicity at 10 µM was found to be 2.77%.

Regarding `O=C(c1ccc2c(c1)[nH]c(=O)n2C1CCCC1)N1CCSCC1`, the cytotoxicity at 10 µM is -42.3%.

In the case of `CCOc1ccc(C(=O)N(Cc2cnn(C)c2)C(C)C)cc1`, the cytotoxicity at 10 µM was found to be 13.4%.

Regarding `Cn1ccc(C(=O)NCc2ccc(Cn3ccnc3)cc2)cc1=O`, the cytotoxicity at 10 µM was 3.32%.

On to `CC(C)(NS(C)(=O)=O)c1nc(-c2ccc(F)c(F)c2)no1`, for which the cytotoxicity at 10 µM is -1.49%.

With `CCCC(C)NC(=O)c1ccc(-c2ccco2)[nH]c1=O` (centres undefined), the cytotoxicity at 10 µM was -20%.

On to `CC(NC1(CNC(=O)CC(C)(C)C)CCOCC1)c1ccccc1` (centres undefined), for which the cytotoxicity at 10 µM came out at 8.57%.

In the case of `CN(CCNC(=O)N1CCN(Cc2ccon2)CC1)c1ccccc1`, the cytotoxicity at 10 µM is 22.2%.

Turning to `Cc1nn(C)c(C)c1C1COCCN1c1ncnc2sccc12` (centres undefined), the cytotoxicity at 10 µM came to 2.84%.

Take `CCOc1ccc(CN(C)C(=O)NC(C)c2nncn2C)cc1` (centres undefined): the cytotoxicity at 10 µM worked out at 8.62%.

For the compound `COCC1CN(C(=O)c2ccc(C)o2)Cc2nccn2C1` (centres undefined), the cytotoxicity at 10 µM was -97.1%.

As for `O=C(Cc1ccccn1)N1C[C@H]2CCC[C@@]2(COc2ccccn2)C1`, the cytotoxicity at 10 µM worked out at 1.86%.

For `CCn1ncc2[nH]c(-c3cc4c(cc3OC)OCO4)nc21`, the cytotoxicity at 10 µM is -2.99%.

On to `O=C(C1CCCN(C2CCOCC2)C1)N1CCc2ncccc2C1` (centres undefined), for which the cytotoxicity at 10 µM was found to be 4.21%.

As to `COC(=O)c1ccc(C(=O)N2CCCC(Nc3ccc(F)cc3)C2)cc1` (centres undefined), the cytotoxicity at 10 µM came out at 1.34%.

As for `COCCCC1(CO)CCCN(CCOC)C1` (centres undefined), the cytotoxicity at 10 µM is -1.87%.

As to `COC1CCCN(CCCc2cn[nH]c2)C1` (centres undefined), the cytotoxicity at 10 µM worked out at 2.24%.

Regarding `Cc1ccc(CN(Cc2ccncc2)C2CCN(C)CC2)s1`, the cytotoxicity at 10 µM was 7.39%.

Turning to `CCC1CCN(CCn2cnc3c(C)csc3c2=O)CC1`, the cytotoxicity at 10 µM is -6.94%.

Turning to `O=C(CC1CCc2ccccc21)N1CCC(O)(Cn2ccnc2)CC1` (centres undefined), the cytotoxicity at 10 µM is 5.01%.

For the compound `COc1cccc(CN2CCCC3(CCN(C(CO)CO)C3)C2)c1` (centres undefined), the cytotoxicity at 10 µM is -5.96%.

As to `Cc1nn(CC(=O)N(C)Cc2nncn2C(C)C)c(=O)c2ccccc12`, the cytotoxicity at 10 µM is 3.1%.

In the case of `CO[C@@H]1c2ccccc2C2(CCN(C(=O)CNS(C)(=O)=O)CC2)[C@H]1O`, the cytotoxicity at 10 µM was 11.1%.

As to `CCN1CCN(Cc2nc(Cc3ccccc3)n[nH]2)CC1`, the cytotoxicity at 10 µM is -9.34%.

Turning to `CC(CN1CCOCC1)NC1CCN(Cc2cccc(O)c2)CC1` (centres undefined), the cytotoxicity at 10 µM was -0.683%.

With `Cc1ccc(C(=O)O)c(N2Cc3cnc(C(C)(C)C)nc3C2)n1`, the cytotoxicity at 10 µM came to 5.67%.

`COc1ccc(CN2C[C@@H](CN(C)C)[C@@H](CO)C2)cc1CN1CCCC1`: the cytotoxicity at 10 µM amounted to 4.59%.

Consider `CN(C)CCNc1cc(-c2ncccc2Cl)c2cc[nH]c2n1`, for which the cytotoxicity at 10 µM was determined as 8.45%.

Consider `Cc1nc(CCCNC(=O)C2CC(=O)N(C(C)(C)C)C2)sc1C` (centres undefined), for which the cytotoxicity at 10 µM is -6.86%.

As to `CCC(NC(=O)C1CCN(S(C)(=O)=O)CC1)c1ccc(OC)c(OC)c1` (centres undefined), the cytotoxicity at 10 µM was -6.69%.

Turning to `CC(NC(=O)NCCCn1cccn1)c1ccc2c(c1)OCCCO2` (centres undefined), the cytotoxicity at 10 µM is -9.13%.

With `Cc1noc2ncc(C(=O)N(CC3CCOC3)C3CC3)cc12` (centres undefined), the cytotoxicity at 10 µM is -6.64%.

As for `Cc1nc(CNCC2CCCN2c2cccnn2)cs1` (centres undefined), the cytotoxicity at 10 µM was -6.26%.

With `CCOc1cc(/C=C/c2ncc(C(=O)O)s2)ccc1O`, the cytotoxicity at 10 µM came to 0.241%.

Turning to `CS(=O)(=O)NC1CCCN(C(=O)NCc2cccnc2)C1` (centres undefined), the cytotoxicity at 10 µM worked out at 1.59%.

For `CN1CCc2onc(Cn3cccc3)c2C1`, the cytotoxicity at 10 µM worked out at 7.25%.

Turning to `COc1ccc(OCCNCc2c(C)nn(C)c2N(C)C)cc1`, the cytotoxicity at 10 µM is -6.63%.

As for `CC1c2ncc(COc3cccnc3)n2CCN1C(=O)C1=CCCC1` (centres undefined), the cytotoxicity at 10 µM was -2.59%.

For the compound `CC(C)OCc1ncn2c1CN(Cc1cnn(C)c1)CCC2`, the cytotoxicity at 10 µM was found to be 6.13%.

As to `O=C(CCN1C[C@H]2CC[C@@H]1C2)N1CCN(c2cccc(Cl)c2)C(=O)C1`, the cytotoxicity at 10 µM was found to be 1.4%.
